Experiment: Toxicity liver stage against HepG2, at 10uM
Format: cell-based
Design: test concentration 10 uM, cell line HepG2-A16-CD81EGFP
Settings: human, HepG2-A16-CD81EGFP cells; read-out: INHIBITION
How it was run: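 Uninfected HepG2-A16-CD81EGFP cells, 3 × 10^3 per well, 1536-well, plated on prespotted compound at 10 μM final, parasite-free screening media added to match infected plates; puromycin 10 μM positive, DMSO 0.5% negative; run in parallel with 48 h PbLuc assay at 37 °C, 5% CO2; viability by CellTiter-Glo luminescence, normalized to controls.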

Row | SMILES | cytotoxicity at 10 µM
1 | CNC(=O)CN1CCC(NC(=O)C(C)Oc2ccccc2C#N)CC1 (stereo not given) | 1.97%
2 | O=C(NC[C@H]1OC[C@@H](NC2CCOCC2)[C@@H]1O)C1CCCC1 | -1%
3 | COCCOc1ccnc(-c2noc([C@@H]3CCCN3CC3CC3)n2)c1 | -4.55%
4 | CCOC(=O)Cc1csc(NC(=O)c2ccc(=O)[nH]n2)n1 | -1.23%
5 | O=C(Cc1ccccc1)N1CC(=O)N(Cc2ccco2)CC(O)C1 (stereo not given) | -4.05%
6 | Cc1cnc2n(c1=O)C(CC(=O)NCc1ccc(F)cc1)CS2 (stereo not given) | 6.47%
7 | COCCN1CCCC12CCCN(c1ncccn1)C2 (stereo not given) | -6.9%
8 | CS(=O)(=O)N[C@@H]1COC[C@@H]2CN(Cc3ccco3)C[C@@H]21 | -1.43%
9 | CC(C)CNC(=O)c1ccc2c(c1)nc1n2CCN(Cc2ccco2)C1 | -3.78%
10 | CC(=O)N1CCN(C(=O)Cn2ccc3c(Cl)cccc32)CC1 | -0.643%
11 | O=C(O)CSC1CCc2ccccc2NC1=O (stereo not given) | 1.13%
12 | Cc1nn(CCC(=O)N(C)Cc2c(Cl)cnn2C)cc1Br | 1.29%
13 | CCn1c(NCc2ccccn2)nc2c(C)nn(C)c2c1=O | 9.51%
14 | CC(NC(=O)c1ccc(Cl)cc1)c1nnc(SCC(=O)O)n1C (stereo not given) | -9.35%
15 | CC(=O)N1CCCC(c2ccc(CO)c(-c3c(C)noc3C)n2)C1 (stereo not given) | -4.09%
16 | CC(=O)N1CCC(c2noc(C3CCC(=O)N3)n2)CC1 (stereo not given) | 1.64%
17 | CC(C)c1cc(C(=O)N2CCCC(c3cc(=O)nc4n3CCC4)C2)no1 (stereo not given) | 0.983%
18 | COc1ccc(C2CN(c3ncccn3)CCN2C(C)=O)cc1 (stereo not given) | 5.27%
19 | Cc1cccc(C)c1Nc1noc2c1CN(C(=O)c1c[nH]nc1C)CC2 | 6.22%
20 | CCSCc1nc(O)c2nnn(C3CCN(Cc4ccoc4)CC3)c2n1 | 4.71%
21 | Cc1ccnc(NC(=O)c2cncc(C3CCNCC3)n2)c1 | -9.48%
22 | Fc1ccc(CN2CCC(c3noc(-c4cnccn4)n3)CC2)cc1F | 2.35%

Row | SMILES | cytotoxicity at 10 µM
23 | CC1Cc2ccccc2N1C(=O)Cn1nc(-c2cccs2)cc(N)c1=O (stereo not given) | -10.6%
24 | Cc1cc(-c2cnc(C)nc2CN(C)C(=O)c2ccccn2)on1 | 7.95%
25 | CC(=O)N[C@@H]1C[C@H](c2ccc(OCCO)cc2)OC2(CCOCC2)C1 | -21.2%
26 | Cc1cc(CCC(N)=O)cc(C2CCCN2Cc2ccccn2)n1 (stereo not given) | -16.7%
27 | Cc1nc(C2CCCN2C(=O)CCc2ccccc2)ncc1C(N)=O (stereo not given) | -19.5%
28 | Nc1nc2nc(C3CCCN(C(=O)c4cncs4)C3)ccc2s1 (stereo not given) | -19.1%
29 | Cn1c(CO)cnc1SC(C(N)=O)c1ccccc1 (stereo not given) | -48.8%
30 | CC(CN1CCOC1=O)NC(=O)c1ccccc1Oc1ccccc1 (stereo not given) | 1.2%
31 | Cc1nn2cccnc2c1C(=O)NCc1ccccc1OCC1CC1 | -48.4%
32 | NC(=O)C1CCN(C(=O)NC2CCc3cc(Cl)ccc32)CC1 (stereo not given) | 1.67%
33 | CCc1ccc(C(COC)NC(=O)c2ccc(NC(C)=O)cc2)o1 (stereo not given) | -3.91%
34 | COCc1nccc(C2CCCN(Cc3ccc(C#N)cc3)C2)n1 (stereo not given) | 6.45%
35 | CCS(=O)(=O)N(C)C1CCN(C(=O)c2cc(C)cc(C)c2)CC1 | 11.5%
36 | COC(=O)CCNC(=O)c1cnc(Cc2ccc(F)cc2)s1 | -5.87%
37 | Cc1noc(C)c1CN(C)C(=O)Nc1cnn(CC2CCCO2)c1 (stereo not given) | -2.77%
38 | CC(O)CN1CCN(C(=O)CN(C)c2ccc(C#N)cn2)CC1 (stereo not given) | -0.785%
39 | COCCCNC(=O)c1ccccc1S(C)(=O)=O | -2.83%
40 | O=C(NC1CC1)c1nnn(-c2cccc(C(F)(F)F)c2)c1C1CC1 | 4.01%
41 | NC(=O)CN1CCN(c2ccnc3c(F)ccc(F)c23)CC1 | 0.315%
42 | CCn1cc(S(=O)(=O)N2CCCSc3ccccc32)cn1 | 9.25%
43 | Cc1ccsc1CN(C)c1cc(N2CCCC2CO)ncn1 (stereo not given) | 11.7%
44 | COCC(C)NC(=O)CN1CCC(C)CC1 (stereo not given) | -9.32%

Row | SMILES | cytotoxicity at 10 µM
45 | Cc1cc(C)cc(C(=O)N2CCN(C(=O)N(C)C)CC2(C)C)c1 | 1.98%
46 | O=S(=O)(NCc1ccc(S(=O)(=O)N2CCCC2)s1)c1ccc(F)cc1Cl | -39.9%
47 | CC(CCNC(=O)N(C)CC1CCOCC1)N1CCCCC1 (stereo not given) | 8.63%
48 | O=C(Cc1cccs1)N1Cc2nc(COCC3CC3)oc2C1 | 2.55%
49 | CN(C)C(=O)C1CCC2(CCN(C(=O)Nc3cccc(F)c3)CC2)O1 (stereo not given) | -104%
50 | CC(=O)NCC(=O)N1Cc2nccn2CC(CN2CCCC2=O)C1 (stereo not given) | -76.9%
51 | CN1CCN(Cc2ccsc2)Cc2cccnc21 | -77.9%
52 | O=C(Cc1cccnc1)N1CCCC2(CCN(CC3CCOCC3)C2)C1 (stereo not given) | 2%
53 | CCc1nccc(CN2CCC(CNC(=O)Nc3ccccc3)C2)n1 (stereo not given) | 9.99%
54 | COCc1ncc(CN2CCC3(CCNCC3)CC2)cn1 | -139%
55 | O=C(NC1CCCN(c2ncccn2)C1)c1cn2ccccc2n1 (stereo not given) | -4.38%
56 | O=C(NCCC1CN(Cc2c[nH]cn2)CCO1)c1ccccc1O (stereo not given) | 0.423%
57 | CCN1CC2(CCC1=O)CCN(C(=O)c1ccc(C)cc1O)CC2 | -0.0198%
58 | CCCc1nc(C)cc(NCc2ccc(S(N)(=O)=O)cc2)n1 | 10.3%
59 | Cc1csc2c(=O)n(CCSc3cnn[nH]3)cnc12 | -3.61%
60 | CC(C)Cc1noc(CN(C)C[C@]2(O)CCCN3CCCC[C@@H]32)n1 | -2.36%
61 | O=C(c1cccc(S(=O)(=O)NCCCn2cccn2)c1)N1CCOCC1 | 5.78%
62 | CS(=O)(=O)N1C[C@H]2CNC[C@@]2(C(=O)NCCOc2ccccc2)C1 | 2.1%
63 | O=C1NCCN2CCN(C(=O)Nc3ccc(-c4ccccc4)cc3)CC12 (stereo not given) | -119%
64 | CCc1nc(C)c(CN2CCOC(Cc3cccc4ccccc34)C2)[nH]1 (stereo not given) | -5.54%
65 | Cc1ccc(C(=O)N2CCC(c3nccn3C(C)C)CC2)c(=O)[nH]1 | 4.75%
66 | NC(=O)NCCC(=O)N1CCC(c2cc(-c3ccccc3Cl)n[nH]2)CC1 | -6.67%

Row | SMILES | cytotoxicity at 10 µM
67 | Cc1ccccc1CN(CCN(C)C)C(=O)c1ccc2nccn2c1 | -2.36%
68 | NCc1n[nH]c(=O)n1-c1cccc(Cl)c1Cl | -0.994%
69 | CC(C)c1ccc(CN2CCC(CNS(=O)(=O)C3CC3)C2)cc1 (stereo not given) | -1.37%
70 | Cn1cccc1-c1cc(C(=O)N2CCCC2c2ccc(C(N)=O)s2)[nH]n1 (stereo not given) | -1.33%
71 | Clc1cccc2c3c([nH]c12)CCN(Cc1cc2n(n1)CCCNC2)C3 | -17.1%
72 | O=c1c2ccccc2ncn1Cc1cc(C2CC2)[nH]n1 | 3.8%
73 | CC(C)n1cc(CN(Cc2ccc(F)cc2)CC2CCCO2)cn1 (stereo not given) | -3.47%
74 | Cc1cnn(CCCN2C(=O)CCc3ccccc32)c1 | 1.39%
75 | O=C(Cc1cccc(O)c1)N1CCC2(CC1)c1ccccc1CC2O (stereo not given) | 2.28%
76 | O=C1CCC2(CCN(Cc3cc(F)cc(F)c3)CC2)CN1CCO | -11.6%
77 | Cc1nccnc1CN1CCC2(CCCN(C3CCOCC3)C2=O)C1 (stereo not given) | -5.44%
78 | Cc1nc(CN2CCCC(Cn3cc(CCO)nn3)C2)c[nH]1 (stereo not given) | -21.1%
79 | O=C(CCN1CCCC1=O)NCc1cccnc1Oc1ccccc1 | -7.47%
80 | CCOc1ccc(Cl)c(C(=O)NCCC(=O)Nc2ccccn2)n1 | -3.13%
81 | Cc1noc(C2CCN(C(=O)CCCNc3ncccn3)CC2)n1 | -6.69%
82 | Cc1nc(-c2ccsc2)ccc1C(=O)NCCN1CCN(C)CC1 | -11.2%
83 | CCc1noc(CNc2ccc(C(=O)N3CCCC(C)C3)cc2C)n1 (stereo not given) | -10.8%
84 | CN(CCCOc1ccccc1)C(=O)CN1CCc2cncnc2C1 | -2.06%
85 | CCS(=O)(=O)c1ccccc1N1CCC(NC(=O)c2ccc[nH]2)CC1 | -8.26%
86 | Cc1ccc2oc(C(=O)N3CCCC(n4nc(C)cc4C)C3)cc2n1 (stereo not given) | 1.25%
87 | CC(O)CN1CCC(CNCc2ccccc2Br)CC1 (stereo not given) | -13.2%
88 | Cc1ncc(CNC2CCCN(Cc3noc(C4CC4)n3)C2)s1 (stereo not given) | -7.7%

Row | SMILES | cytotoxicity at 10 µM
89 | c1ccc(Cn2ccnc2CN2CCCC2c2noc(C3CC3)n2)cc1 (stereo not given) | -0.818%
90 | CNc1snc(C)c1C(=O)N1CCCC(n2ccnc2C(C)C)C1 (stereo not given) | 1.66%
91 | O=C(CCc1cscn1)N1CCCC1c1noc(C2CC2)n1 (stereo not given) | -10.9%
92 | O=C(COCC1CC1)N1CCCC(n2cncn2)C1 (stereo not given) | -3.54%
93 | c1cc(CN2CCCn3cnc(COCC4CC4)c3C2)ccn1 | 7.31%
94 | Cn1ccc(C(=O)N2C[C@@H]3OCCN(c4ncccn4)[C@@H]3C2)n1 | 5.7%
95 | O=C(C1CCOCC1)N1CCC2(CCN(Cc3nccs3)CC2)CC1 | -83.1%
96 | C[C@@H]1CN(C(=O)C2CCOCC2)C[C@]12CCN(c1cccnc1)C2=O | 6.95%
97 | Cc1ncsc1CN1C[C@@H]2COC[C@]2(C(=O)NC(C)C)C1 | -98.6%
98 | CC(C)COCc1cncc2c1CCN(C(=O)c1cscn1)C2 | -108%
99 | CN1CCOCC2(CCCN(C(=O)c3cnccn3)C2)C1 (stereo not given) | -75.4%
100 | O=C(c1nc2c(o1)CN(CC1CC1)C2)N1CCCC1 | -163%
101 | COCCNC(=O)[C@H]1C[C@@H]2CCN(c3nncs3)C[C@H]2O1 | -2.12%
102 | Cc1noc(C)c1C(=O)N1C[C@@H]2COC[C@]2(COc2ccccn2)C1 | 2.47%
103 | O=C(c1ccccc1F)N1CCCn2c(CN3CCCCC3)nnc2C1 | -71.5%
104 | Cc1noc([C@@]23CCO[C@@H]2CCN(Cc2scnc2C)C3)n1 | -111%
105 | c1csc(CN2CCCC3(COCCN(c4cnccn4)C3)C2)c1 (stereo not given) | -68.7%
106 | O=C(N[C@@H]1CN(Cc2ccccn2)[C@@H]2COC[C@@H]21)C1CCC1 | 8.67%
107 | Cc1noc(C)c1CN1Cc2nccn2CC(CN2CCOCC2)C1 (stereo not given) | -82%
108 | CO[C@@H]1CC[C@H]2[C@H]1OCCN2Cc1ccccn1 | 1.06%
109 | NC1CCC(CN2CCCn3nc(CNC(=O)C4CCC4)cc3C2)CC1 (stereo not given) | 4.03%
110 | C1CC(CN2C[C@@H]3CC[C@H]2CN(Cc2noc(C4CCCC4)n2)C3)C1 | -15.6%
